The target of assay [1] is Disintegrin and metalloproteinase domain-containing protein 17 (Homo sapiens, UniProt P78536). As to the kind of experiment: Inhibition of recombinant human C-terminal His6-tagged ADAM17 (Arg215 to Asn671 residues) expressed in baculovirus infected Sf21 cells using Mca-PLAQAV-Dpa-RSSSR-NH2 as substrate by fluorescence spectrophotometric method. The gist of the method:
(§1)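 Enzymes and their substrates were obtained as in earlier work, and inhibition was run by a previously reported protocol. Ki values were measured in triplicate.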

In assay [2] the target is Macrophage metalloelastase (Homo sapiens, UniProt P39900). Description: Inhibition of recombinant human MMP12 catalytic domain using Mca-PLGL-DpaAR-NH2 as substrate by fluorescence spectrophotometric method. The gist of the method: as §1
Assay [3] deals with T1, Disintegrin and metalloproteinase domain-containing protein 10 (Homo sapiens) (UniProt O14672).
T1 sequence (whole entry): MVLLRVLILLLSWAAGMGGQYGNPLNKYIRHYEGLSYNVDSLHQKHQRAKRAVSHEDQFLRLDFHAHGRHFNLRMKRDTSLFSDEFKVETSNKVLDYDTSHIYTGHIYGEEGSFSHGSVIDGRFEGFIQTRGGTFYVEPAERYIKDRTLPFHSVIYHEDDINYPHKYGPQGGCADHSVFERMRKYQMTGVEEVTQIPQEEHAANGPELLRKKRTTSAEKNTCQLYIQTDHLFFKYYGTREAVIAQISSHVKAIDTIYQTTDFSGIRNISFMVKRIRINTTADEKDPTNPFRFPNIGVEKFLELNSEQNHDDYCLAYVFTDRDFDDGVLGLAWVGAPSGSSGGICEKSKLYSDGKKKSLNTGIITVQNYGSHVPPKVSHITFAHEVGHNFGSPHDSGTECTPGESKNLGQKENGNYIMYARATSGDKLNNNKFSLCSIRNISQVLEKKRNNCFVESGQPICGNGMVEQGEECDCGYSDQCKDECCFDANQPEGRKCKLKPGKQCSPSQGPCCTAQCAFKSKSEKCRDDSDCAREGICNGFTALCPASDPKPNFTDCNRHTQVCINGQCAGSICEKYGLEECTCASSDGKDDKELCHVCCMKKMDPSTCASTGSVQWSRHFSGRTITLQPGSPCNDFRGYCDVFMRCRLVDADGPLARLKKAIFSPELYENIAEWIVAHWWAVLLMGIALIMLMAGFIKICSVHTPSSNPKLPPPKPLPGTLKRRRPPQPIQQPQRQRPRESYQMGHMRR
As to the kind of experiment: Inhibition of recombinant human C-terminal His10-tagged ADAM10 (Thr214 to Glu672 residues) expressed in baculovirus infected Sf21 cells at 10 uM using McaKPLGL-Dpa-AR-NH2 as substrate by fluorescence spectrophotometric method relative to control. The gist of the method: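 Single inhibitor concentration of 10 μM, reported as percent inhibition. Enzymes and substrates as in earlier work, with inhibition run by a previously reported protocol.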

For assay [4], the target named is Neutrophil collagenase (Homo sapiens, UniProt P22894). Description: Inhibition of recombinant human MMP8 catalytic domain (Phe99 to Gln269 residues) expressed in Escherichia coli using McaKPLGL-Dpa-AR-NH2 as substrate by fluorescence spectrophotometric method. The gist of the method: as §1

Molecules are shown by their SMILES.

Neutrophil collagenase, sequence (P22894 whole entry, the tested form may be a part): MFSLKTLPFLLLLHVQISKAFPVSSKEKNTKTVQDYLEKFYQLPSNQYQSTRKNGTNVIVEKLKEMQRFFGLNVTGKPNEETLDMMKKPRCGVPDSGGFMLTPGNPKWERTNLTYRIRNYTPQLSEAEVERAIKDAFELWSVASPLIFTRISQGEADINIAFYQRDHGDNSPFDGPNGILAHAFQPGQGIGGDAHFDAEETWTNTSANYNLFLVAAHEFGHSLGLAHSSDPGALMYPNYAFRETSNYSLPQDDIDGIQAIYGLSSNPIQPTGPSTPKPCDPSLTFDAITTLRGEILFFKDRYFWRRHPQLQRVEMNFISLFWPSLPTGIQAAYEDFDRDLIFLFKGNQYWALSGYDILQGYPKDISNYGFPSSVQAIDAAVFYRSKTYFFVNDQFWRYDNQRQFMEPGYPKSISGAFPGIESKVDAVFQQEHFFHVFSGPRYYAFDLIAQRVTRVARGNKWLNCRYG
Disintegrin and metalloproteinase domain-containing protein 17, sequence (P78536 whole entry, the tested form may be a part): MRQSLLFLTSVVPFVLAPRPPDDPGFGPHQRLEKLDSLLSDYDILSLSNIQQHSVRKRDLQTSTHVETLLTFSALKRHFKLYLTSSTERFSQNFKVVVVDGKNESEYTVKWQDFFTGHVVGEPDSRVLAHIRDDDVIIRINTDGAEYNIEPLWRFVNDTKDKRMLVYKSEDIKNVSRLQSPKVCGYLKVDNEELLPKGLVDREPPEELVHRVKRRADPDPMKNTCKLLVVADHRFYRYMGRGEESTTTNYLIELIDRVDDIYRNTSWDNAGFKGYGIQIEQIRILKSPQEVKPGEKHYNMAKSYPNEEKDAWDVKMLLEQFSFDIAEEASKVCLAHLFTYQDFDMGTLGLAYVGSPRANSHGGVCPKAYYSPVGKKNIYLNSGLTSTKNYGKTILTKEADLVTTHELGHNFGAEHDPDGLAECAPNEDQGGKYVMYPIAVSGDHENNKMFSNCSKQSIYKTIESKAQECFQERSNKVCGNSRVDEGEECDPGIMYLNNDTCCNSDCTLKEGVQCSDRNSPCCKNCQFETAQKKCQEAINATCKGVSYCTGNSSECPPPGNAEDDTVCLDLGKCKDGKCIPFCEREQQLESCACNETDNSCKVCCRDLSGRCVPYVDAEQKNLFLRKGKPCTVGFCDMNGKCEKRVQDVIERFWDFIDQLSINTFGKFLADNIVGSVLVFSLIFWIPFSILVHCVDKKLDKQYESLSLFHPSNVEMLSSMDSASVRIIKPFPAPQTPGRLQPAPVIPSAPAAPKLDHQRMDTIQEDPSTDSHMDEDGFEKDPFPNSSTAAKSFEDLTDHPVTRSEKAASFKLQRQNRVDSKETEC
Macrophage metalloelastase, sequence (P39900 whole entry, the tested form may be a part): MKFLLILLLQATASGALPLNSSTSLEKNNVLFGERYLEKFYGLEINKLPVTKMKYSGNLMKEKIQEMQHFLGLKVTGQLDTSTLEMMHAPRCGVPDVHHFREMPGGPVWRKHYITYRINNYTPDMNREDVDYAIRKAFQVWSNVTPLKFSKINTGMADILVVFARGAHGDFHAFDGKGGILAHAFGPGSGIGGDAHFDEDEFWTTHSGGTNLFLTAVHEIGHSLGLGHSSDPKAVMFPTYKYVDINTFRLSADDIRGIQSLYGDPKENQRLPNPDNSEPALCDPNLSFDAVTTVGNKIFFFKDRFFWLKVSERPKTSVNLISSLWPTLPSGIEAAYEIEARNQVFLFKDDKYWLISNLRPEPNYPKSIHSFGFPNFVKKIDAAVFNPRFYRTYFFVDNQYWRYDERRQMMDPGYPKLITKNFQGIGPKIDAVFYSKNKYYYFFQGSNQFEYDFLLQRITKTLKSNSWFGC

Turning to `CN1CC2(CC2)C[C@H](C(=O)NO)[C@H]1C(=O)N1CCN(c2ccc(C(F)(F)F)cn2)CC1`, the Ki (as a rule, the equilibrium dissociation constant of an inhibitor or competing ligand from its target) in assay [1] turned out to be 61 nM; in assay [2], 29.5 nM; in assay [4], 3.01 nM. In assay [3], the inhibition (commonly the percentage by which the read-out fell short of the control) was determined as 3%.
